# In ChEMBL document CHEMBL4382268, “Glycyrrhetinic acid derivatives containing aminophosphonate ester species as multidrug resistance reversers that block the NF-κB pathway and cell proliferation” (Bioorg Med Chem Lett, 2018):
# The source made the active and inactive calls. The calls are words filed in the database; no cut-off is given here.
# Assays:
# A549 [1] = test: Cell cycle arrest in human A549 cells assessed as accumulation at G1 phase at 5 uM after 24 hrs by propidium iodide staining based flow cytometry (reference value: 47.0%); type: functional
# A549 [2] = test: Induction of apoptosis in human A549 cells assessed as viable cells at 5 uM after 24 hrs by annexin V-FITC/propidium iodide staining-based flow cytometry analysis (reference value: 96.0%); type: functional; details: A549, 24 h, read-out: Activity
# Summary of the method: (§1)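 A549 cells treated at 5, 10 and 20 µM for 24 h, then harvested and stained with Annexin V-FITC and PI. Flow cytometry quadrants: Q1 necrotic, Q2 late apoptotic/necrotic, Q3 early apoptotic, Q4 living. Performed three times.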
# L02 = test: Antiproliferative activity against human HL-7702 cells after 48 hrs by MTT assay; type: functional, cell-based; details: L02, 48 h
# Summary of the method: (§2)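 MTT read-out of antiproliferative activity across cancer lines HepG-2, NCI-H460, MGC-803, A549 and MG-63 and normal liver line HL-7702. IC50 given as mean ± S.D. of three separate experiments, each run in triplicate.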
# A549 [3] = test: Induction of apoptosis in human A549 cells assessed as early apoptotic cells at 20 uM after 24 hrs by annexin V-FITC/propidium iodide staining-based flow cytometry analysis (reference value: 1.28%); type: functional; summary of the method: as §1
# [4] = Growth inhibition of cisplatin-resistant human SKOV3/DDP cells after 48 hrs by MTT assay; type: functional; details: SK-OV-3, 48 h
# Summary of the method: (§3)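 MTT growth inhibition in the paired ovarian lines, cisplatin-sensitive SK-OV-3 and cisplatin-resistant SK-OV-3/CDDP. IC50 given as mean ± S.D. of three separate experiments, each in triplicate.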
# A549 [5] = test: Cell cycle arrest in human A549 cells assessed as accumulation at S phase at 20 uM after 24 hrs by propidium iodide staining based flow cytometry (reference value: 38.76%); type: functional
# SK-OV-3 = test: Growth inhibition of cisplatin sensitive human SKOV3 cells after 48 hrs by MTT assay; type: functional, cell-based; details: SK-OV-3, 48 h; summary of the method: as §3
# MG-63 = test: Antiproliferative activity against human MG63 cells after 48 hrs by MTT assay; type: functional, cell-based; details: MG-63, 48 h; summary of the method: as §2
# A549 [6] = test: Antimigratory activity against human A549 cells after 24 hrs by crystal violet staining based fluorescence microscopic analysis; type: functional, cell-based
# Summary of the method: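 Transwell migration of A549 cells incubated at 5, 10 and 20 µM for 24 h. Performed three times, representative images shown.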
# [7] = Inhibition of TNF-alpha induced NF-kappaB activation in human A549 cells after 7 hrs by Bright-Glo luciferase reporter gene assay; type: cell-based; details: Homo sapiens, A549, 7 h; read-out: IC50
# Summary of the method: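 A549 cells transiently cotransfected with an NF-κB-Luc reporter and stimulated with TNF-α. Luciferase read-out of inhibition gives IC50, the mean of at least three independent experiments each with triplicates.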
# MGC-803 = test: Antiproliferative activity against human MGC803 cells after 48 hrs by MTT assay; type: functional, cell-based; details: MGC-803, 48 h; summary of the method: as §2
# A549 [8] = test: Induction of apoptosis in human A549 cells assessed as hyper condensed nuclei at 5 to 20 uM after 24 hrs by Hoechst […] staining based fluorescence microscopic method; type: functional, cell-based
# Summary of the method: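 After 24 h exposure at 5, 10 and 20 µM, A549 cells harvested and stained with Hoechst 33258. Nuclear morphology, including brightly stained hypercondensed nuclei, inspected against untreated control. Three experiments.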
# A549 [9] = test: Induction of apoptosis in human A549 cells assessed as viable cells at 20 uM after 24 hrs by annexin V-FITC/propidium iodide staining-based flow cytometry analysis (reference value: 96.0%); type: functional; details: A549, 24 h, read-out: Activity; summary of the method: as §1
# NCI-H460 = test: Antiproliferative activity against human NCI-H460 cells after 48 hrs by MTT assay; type: functional, cell-based; details: NCI-H460, 48 h; summary of the method: as §2
# A549 [10] = test: Cell cycle arrest in human A549 cells assessed as accumulation at S phase at 5 uM after 24 hrs by propidium iodide staining based flow cytometry (reference value: 38.76%); type: functional
# A549 [11] = test: Cell cycle arrest in human A549 cells assessed as accumulation at G2 phase at 5 uM after 24 hrs by propidium iodide staining based flow cytometry (reference value: 14.1%); type: functional
# A549 [12] = test: Reduction in IkappaBalpha level in human A549 cells up to 20 uM after 24 hrs by Western blot analysis; type: functional, cell-based
# Summary of the method: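 A549 cells exposed to 5, 10 and 20 µM for 24 h. Western blots probed for NF-κB, p-IκBα, IκBα and p-IKKα/β, with GAPDH as internal control. Three experiments, representative blot shown.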
# A549 [13] = test: Induction of apoptosis in human A549 cells assessed as early apoptotic cells at 5 uM after 24 hrs by annexin V-FITC/propidium iodide staining-based flow cytometry analysis (reference value: 1.28%); type: functional; summary of the method: as §1
# A549 [14] = test: Cell cycle arrest in human A549 cells assessed as accumulation at G2 phase at 20 uM after 24 hrs by propidium iodide staining based flow cytometry (reference value: 14.1%); type: functional
# [15] = Selectivity ratio of IC50 for cisplatin-resistant human SKOV3/DDP cells to IC50 for cisplatin sensitive human SKOV3 cells; type: functional
# Summary of the method: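 IC50 determined in resistant SK-OV-3/CDDP cells divided by IC50 in parental SK-OV-3 cells. Each IC50 by MTT, three separate experiments each in triplicate.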
# A549 [16] = test: Induction of apoptosis in human A549 cells assessed as late apoptotic cells at 5 uM after 24 hrs by annexin V-FITC/propidium iodide staining-based flow cytometry analysis (reference value: 2.20%); type: functional; summary of the method: as §1
# A549 [17] = test: Cell cycle arrest in human A549 cells assessed as accumulation at G1 phase at 10 uM after 24 hrs by propidium iodide staining based flow cytometry (reference value: 47.0%); type: functional
# A549 [18] = test: Induction of apoptosis in human A549 cells assessed as necrotic apoptotic cells at 5 uM after 24 hrs by annexin V-FITC/propidium iodide staining-based flow cytometry analysis (reference value: 0.520%); type: functional; summary of the method: as §1
# A549 [19] = test: Induction of mitochondrial membrane potential loss in human A549 cells at 5 to 20 uM after 24 hrs by JC-1 staining-based fluorescence microscopic analysis; type: functional, cell-based
# Summary of the method: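 A549 cells treated at 5, 10 and 20 µM for 24 h, then loaded with JC-1 probe for 30 min. Red J-aggregate and green J-monomer fluorescence viewed by fluorescence microscopy. Three experiments.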
# A549 [20] = test: Cell cycle arrest in human A549 cells assessed as accumulation at G2 phase at 10 uM after 24 hrs by propidium iodide staining based flow cytometry (reference value: 14.1%); type: functional
# HepG2 = test: Antiproliferative activity against human HepG2 cells after 48 hrs by MTT assay; type: functional, cell-based; details: HepG2, 48 h; summary of the method: as §2
# A549 [21] = test: Induction of ROS generation in human A549 cells at 5 to 20 uM after 24 hrs by DCFH-DA staining-based fluorescence microscopic analysis; type: functional, cell-based
# Summary of the method: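 Intracellular ROS in A549 cells after 24 h incubation, using DCF-DA probe. Green cytoplasmic fluorescence viewed by fluorescence microscopy against untreated control. Three experiments.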
# A549 [22] = test: Cell cycle arrest in human A549 cells assessed as accumulation at S phase at 10 uM after 24 hrs by propidium iodide staining based flow cytometry (reference value: 38.76%); type: functional
# A549 [23] = test: Induction of apoptosis in human A549 cells assessed as early apoptotic cells at 10 uM after 24 hrs by annexin V-FITC/propidium iodide staining-based flow cytometry analysis (reference value: 1.28%); type: functional; summary of the method: as §1
smiles,measurement,setting,value
CCOP(=O)(OCC)C(Nc1ccc(CC(=O)NCCCCNC(=O)[C@@]2(C)CC[C@]3(C)CC[C@]4(C)C(=CC(=O)[C@@H]5[C@@]6(C)CC[C@H](OC(C)=O)C(C)(C)[C@@H]6CC[C@]54C)[C@@H]3C2)cc1)c1ccc(F)cc1 (some centres undefined),Activity,A549 [1],59.91%
same,viability at 5 µM,A549 [2],86.4%
same,IC50,L02,> 50 µM
same,Activity,A549 [3],19.5%
same,IC50,[4],8.94 µM
same,Activity,A549 [5],54.32%
same,IC50,SK-OV-3,9.75 µM
same,IC50,MG-63,9.01 µM
same,Activity,A549 [6],Dose-dependent effect
same,IC50,[7],0.97 µM
same,IC50,MGC-803,8.73 µM
same,Activity,A549 [8],Active
same,viability at 20 µM,A549 [9],40.3%
same,IC50,NCI-H460,8.28 µM
same,Activity,A549 [10],40.09%
same,Activity,A549 [11],0%
same,Activity,A549 [12],Active
same,Activity,A549 [13],1.96%
same,Activity,A549 [14],2.66%
same,Ratio IC50,[15],0.92
same,Activity,A549 [16],11.6%
same,Activity,A549 [17],46.5%
same,Activity,A549 [18],0.09%
same,Activity,A549 [19],Active
same,Activity,A549 [20],9.9%
same,IC50,HepG2,9.11 µM
same,Activity,A549 [21],Active
same,Activity,A549 [22],43.6%
same,Activity,A549 [23],19.1%
